From article PMC12265513 (bioRxiv, 2025) come the findings set out here.

Peptide text beside a SMILES is read from it. * marks the point of attachment. FITC = O=C1OC2(c3ccc(O)cc3Oc3cc(O)ccc32)c2ccc(NC(=S)*)cc21; Ahx = NCCCCCC(=O)O

Assay [1] has as its target GST-fused construct of the NEDD9-SH3 domain (Homo sapiens, UniProt Q14511). In words: Fluorescence polarization, direct binding of FITC-labeled pep01 probe. (In general: Fluorescence polarisation rises when a labelled molecule tumbles more slowly, as on binding a larger partner.)
Assay [2] relates to NEDD9-SMAD3 complex. In words: NEDD9-SMAD3 complex formation. In kind it is cell-based, human. The note with it: H2O2 (500 μM) for 20 min, n=3. The method, boiled down: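 HPAECs were treated with 500 μM H2O2 for 20 min with or without test compound. The complex was measured two ways. One was anti-NEDD9 immunoprecipitation followed by anti-SMAD3 immunoblot. The other was proximity ligation with mouse anti-NEDD9 and rabbit anti-SMAD3, normalised to total NEDD9 expression. n=3.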

Assay [3] has as its system NEDD9. Nature of the assay: NEDD9 immunoblot in HPAECs. In kind it is cell-based, human. The note with it: 50-200 μM for 30-120 min, basal conditions, vs vehicle, n=3. The method, boiled down: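 Confluent HPAECs in EBM-2 medium received test compound from a 10 mM DMSO stock, with DMSO as vehicle, for 30, 60 or 120 min. Lysates were immunoblotted with anti-NEDD9 (1:1000) overnight at 4°C, then peroxidase secondary and ECL detection.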
A general note: Immunoblotting shows a protein as a band on a membrane.

For assay [4], the system named is HPAECs. Nature of the assay: Anti-collagen III immunofluorescence in HPAECs. In kind it is cell-based, human. The note with it: 24 hr, n=3. The method, boiled down: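 HPAECs grown on glass chamber slides were exposed to test compound for 24 hr. They were then fixed in 4% formalin in PBS and blocked with 10% goat albumin in PBS for 1 hr at room temperature. Primary antibody (1:100) was applied overnight at 4°C. Collagen III deposition and NEDD9-positive cells were scored by immunofluorescence.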

In assay [5] the test system is BRAF-RBD. In words: Intact MS counter screen. The assay is classed as binding. The note with it: deconvoluted MS. In short, it runs like this:
(§1)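 Dual screen: NEDD9-SH3 (1-64) and BRAF-RBD, each at 1 μM, were mixed in one reaction with 100 μM covalent fragment. Controls were 100 μM iodoacetamide or 1% DMSO. Buffer was 50 mM HEPES pH 7.4, 100 mM NaCl, 4 h at 21°C. Reactions were quenched to 0.2% formic acid and read by RapidFire QTOF MS. Hits formed a single adduct on NEDD9-SH3 at least two-fold greater than on BRAF-RBD.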
(A counterscreen serves to expose hits that act by an unwanted route or on another target.)

Assay [6] concerns NEDD9-SH3 (1-64). In words: Intact protein mass spectrometry, covalent modification of the SH3 domain. The settings on record: intact MS and 2-D NMR. The assay is classed as binding. The method, boiled down:
as §1

Regarding `C[C@H](NC(=O)[C@H](CCC(=O)O)NC(=O)[C@H](CC(=O)O)NC(=O)CCCCCNC(=S)Nc1ccc2c(c1)C(=O)OC21c2ccc(O)cc2Oc2cc(O)ccc21)C(=O)N1CCC[C@H]1C(=O)N1CCC[C@H]1C(=O)N[C@@H](CCCCN)C(=O)N1CCC[C@H]1C(=O)N[C@@H](CO)C(=O)N[C@@H](CCCNC(=N)N)C(=O)N1CCC[C@H]1C(=O)NCC(=O)N[C@@H](Cc1ccc(O)cc1)C(=O)N1CCC[C@H]1C(=O)N[C@@H](CO)C(N)=O` [FITCylated pep01] ({FITC-Ahx}-DEAPPKPSRPGYPS-NH2), the Kd in assay [1] came to 4 µM. In other words, the single-digit micromolar range.
Consider `C=CC(=O)Nc1cc(C(F)(F)F)cc(C(F)(F)F)c1` [Fragment 1, N-[3,5-Bis(trifluoromethyl)phenyl] acrylamide], for which the NEDD9-SMAD3 complex formation result in assay [2] is given as “restored NEDD9-SMAD3 complex formation”. For the same compound, the “NEDD9 protein quantity by immunoblot” value in assay [3] is reported as “decreased NEDD9 protein quantity”. In addition, the “fibrosis in cellulo by anti-collagen III immunofluorescence” value in assay [4] is listed as “decreased fibrosis”.
`C[C@@H]1CCN(C(=O)CCl)[C@@H](C(N)=O)C1` [Fragment 2, (2R,4R)-1-(2-chloroacetyl)-4-methylpiperridine-2-carboxamide]: the BRAF-RBD modification result in assay [5] is listed as “did not show BRAF-RBD modification”. Also, the “adduct formation to NEDD9-SH3” value in assay [6] was “dose- and time-dependent increase in adduct formation”.

The term Kd denotes the equilibrium constant for the complex coming apart. A low value points to tighter binding.
